Screens (PubChem)
Compounds with a hit are over-represented: about 5.3% of the library has one in this group of screens.
Mdm2-MdmX inh: inhibitors of human Mdm2-MdmX association, primary screen, cell-based, luminescence, split luciferase, SaOS-2, uHTS. inhibition, % at 8 µM. actives 3% (n = 330,000). SaOS-2 split-luciferase Mdm2/MdmX complementation. AID 485346, 2010;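 active = inhibition of at least 50% at 8 µM in the primary screen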
Target sequence (O15151 whole entry, looked up): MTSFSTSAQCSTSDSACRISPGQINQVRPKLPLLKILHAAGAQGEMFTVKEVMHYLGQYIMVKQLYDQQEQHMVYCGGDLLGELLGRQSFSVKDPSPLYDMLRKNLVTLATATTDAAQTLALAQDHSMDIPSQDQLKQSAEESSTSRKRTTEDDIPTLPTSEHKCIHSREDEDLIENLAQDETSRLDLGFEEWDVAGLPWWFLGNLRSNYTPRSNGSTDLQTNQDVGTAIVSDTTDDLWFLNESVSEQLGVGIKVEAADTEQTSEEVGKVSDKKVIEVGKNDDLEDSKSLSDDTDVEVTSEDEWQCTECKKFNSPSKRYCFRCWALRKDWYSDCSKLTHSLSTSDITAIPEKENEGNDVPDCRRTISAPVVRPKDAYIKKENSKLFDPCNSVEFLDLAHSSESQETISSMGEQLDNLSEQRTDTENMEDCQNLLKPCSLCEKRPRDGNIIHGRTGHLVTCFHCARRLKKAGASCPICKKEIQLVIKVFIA
Target sequence (Q00987 whole entry, looked up): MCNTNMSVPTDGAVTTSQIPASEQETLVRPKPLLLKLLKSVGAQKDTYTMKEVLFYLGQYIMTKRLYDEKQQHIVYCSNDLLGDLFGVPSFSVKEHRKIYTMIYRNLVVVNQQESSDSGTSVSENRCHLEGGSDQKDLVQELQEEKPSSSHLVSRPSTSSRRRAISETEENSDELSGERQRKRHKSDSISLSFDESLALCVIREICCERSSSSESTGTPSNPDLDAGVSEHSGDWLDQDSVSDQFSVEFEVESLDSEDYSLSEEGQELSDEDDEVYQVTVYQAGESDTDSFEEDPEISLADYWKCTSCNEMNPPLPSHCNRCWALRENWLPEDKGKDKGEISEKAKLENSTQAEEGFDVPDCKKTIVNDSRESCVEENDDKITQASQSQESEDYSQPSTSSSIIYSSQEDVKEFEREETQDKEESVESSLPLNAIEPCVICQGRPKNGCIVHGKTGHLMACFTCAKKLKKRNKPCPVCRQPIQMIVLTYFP
Beta cell apopt: inhibitors of cytokine-induced beta cell apoptosis, primary screen, luminescence | INS-1E cytokine-induced death, ATP luminescence, 48 h; percent of positive-control rescue, neutral wells zero | actives 0.8% (n = 300,000) | protection from apoptosis, % (no concentration beside the values);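 active = Every replicate reaches about 75%, or at least half do and their mean reaches it too, limit read from the data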;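 also: 0% = cytokine-treated negative control wells and 100% = positive control rescue; higher means more ATP so stronger rescue from cytokine killing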
Calb FLC: C. albicans growth inhibition with fluconazole, primary screen, CaCi-2 strain, Alamar Blue fluorescence. C. albicans CaCi-2 (fluconazole-resistant clinical isolate) + fluconazole, 48 h. growth inhibition, % (test concentration not listed). actives 0.57% (n = 300,000);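 active = growth inhibition above about 58% in most replicates, limit read from the data, passing the limit was not always enough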;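 also: all wells also contain fluconazole at 8 µg/ml as a sub-toxic cotreatment; 0% = median of DMSO wells and 100% = median of geldanamycin control wells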
NALP3 yeast inh: NALP3 inflammasome inhibitors in reconstituted yeast, primary screen, luminescence, uHTS | inhibition, % at 10 µM | Yeast reconstituted NLRP3/ASC/caspase-1, beta-gal luminescence, 24 h | actives 0.39% (n = 330,000);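 active = inhibition of 50% or more; inactive = inhibition below 50%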;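 also: plate controls were induced DMSO wells for no effect and uninduced yeast grown without galactose for full effect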
CSC inhib: cancer stem cell viability inhibitors, primary screen, luminescence | cancer stem cell-like cells viability | inhibition, % at 7.5 µM | actives 1.1% (n = 300,000); in the data active = inhibition above about 75%; tested in HMLE shEcad cells
T cruzi repl: inhibitors of intracellular T. cruzi growth, primary screen, luminescence, NIH3T3 host cells; T. cruzi beta-gal in NIH3T3, 90 h; inhibition, % (no concentration beside the values); actives 1.4% (n = 300,000); AID 1885, 2009;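 active = mean inhibition across valid replicates above about 55%, limit read from the data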;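 also: signal also drops with host cell toxicity which is not excluded here; 0% = plate median of DMSO wells and 100% = zero luminescence signal; higher percent means less beta-gal luminescence so fewer parasites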
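Assay system: NIH/3T3 fibroblasts plus reporter T. cruzi. Amount: NIH/3T3 cells, 5,000 per well. Buffer or medium: DMEM, 2% fetal bovine serum. Doses: compound pinned at 50 nL/well, DMSO. Schedule: ≥90 h infection period, 3 h prior cell attachment. Signal: luminescent β-galactosidase signal after 60 min lysis. Read-out: parasite load inhibition, %.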
* = called active by the depositor; ? = inconclusive; / = no result given.

SMILES	Mdm2-MdmX inh	Beta cell apopt	Calb FLC	NALP3 yeast inh	CSC inhib	T cruzi repl
COc1ccc(-c2noc(-c3ccccc3-c3ccccc3)n2)cc1OC	18	5	0	17	80*	27
N#CC1=C(N)OC(c2ccccc2)=C(C#N)C1c1ccc2c(c1)OCO2 (stereo not given)	-18	1	41	-16	-11	-15
CN1CCc2c(sc3c2c(=O)n(-c2ccc(Cl)cc2)c2nncn32)C1	21	2	7	25	-1	30
O=C(NCCOc1ccccc1)c1cccc2c1C(=O)c1ccc(Cl)cc1S2(=O)=O	16	-7	/	2	-13	/
O=C1CCCc2oc3c(cc(NS(=O)(=O)c4ccc5c6c(cccc46)C(=O)N5)c4ccccc43)c21	42	15	36	17	33	30
Cc1noc(C)c1-c1ccc2nc[nH]c(=O)c2c1	28	-8	5	2	-4	7
CC(C)(C)NCC(=O)c1c[nH]c2ccccc12	-17	-2	6	5	-3	-6
Cc1ccc2cc3cc(C(=O)N(CC(=O)NC4CCCC4)c4cccc(C)c4C)sc3nc2c1	22	42	9	11	21	58*
COc1cc(CN2CCCC(C(=O)Nc3cccc(-n4cccn4)c3)C2)ccc1F (stereo not given)	18	0	-4	8	2	61*
CCCCC(=O)N1C/C=C\C(c2ccc(OC)cc2)N(Cc2ccc(F)cc2)C(=O)[C@H]1Cc1ccccc1 (stereo not given in full)	35	99*	9	11	37	64*
CN1N=C(C(=O)N2CCN(c3ccc([N+](=O)[O-])cc3)CC2)CCC1=O	-11	-8	24	7	-7	4
Cc1cc([N+](=O)[O-])nn1CCCC(=O)Nc1sc2c(c1C(N)=O)CCC(C)C2 (stereo not given)	9	-1	14	-12	-2	1
COc1c(CC=C(C)C)cc(C2CC(=O)c3c(O)cc(O)cc3O2)cc1CC=C(C)C (stereo not given)	21	108*	-7	21	100*	32
Cn1nc(C(=O)Nc2cccc(S(=O)(=O)N3CCOCC3)c2)c2ccccc2c1=O	28	-10	/	13	-6	/
Cc1nnc(N/N=C/c2cc([N+](=O)[O-])c(N3CCC(C)CC3)cc2N2CCC(C)CC2)n1N	16	115*	-10	16	19	46
N#CC(C#N)=C1C=CC=CN1/C(=C\c1ccco1)C(=O)c1ccccc1	/	?	/	/	-41	/
COc1ccc(N(CCCN2C(=O)c3cccc4cccc(c34)C2=O)C(=O)c2ccncc2)cc1	50	-1	-4	7	11	55*
CN(C)CCCn1c2c(c(SCC(=O)Nc3cccc4ccccc34)nc1=O)CCC2	26	-11	-1	21	-10	57*
CCC(C)NCCOCCOc1ccc(Cl)c(C)c1C (stereo not given)	27	6	-3	22	5	59*
NS(=O)(=O)c1ccc(NC(=O)COC(=O)Cc2c[nH]c3ccccc23)cc1	20	-4	/	10	-8	/
CCOC(=O)c1c(NC(=O)CCl)sc(CN(C)C)c1-c1ccccc1	10	-14	-28	6	-5	-1
CCC(NC(=O)c1ccc([N+](=O)[O-])cc1[N+](=O)[O-])c1ccccc1 (stereo not given)	21	1	-1	24	-12	58*
CCC(C)NCCCOc1cc(Cl)ccc1Cl (stereo not given)	18	-4	-6	28	19	3
Oc1cccc2ccc(/C=C/c3cccs3)nc12	-31	22	38	18	53	32
CN(C1CCCCC1)S(=O)(=O)c1ccc(C(=O)N2CCN(c3nc4ccccc4s3)CC2)cc1	28	12	-3	24	11	27
CC(Nc1ncnc2ccccc12)c1ccccc1 (stereo not given)	17	96*	76*	8	22	10
c1cnc2ccc(C(c3nnnn3C3CCCCC3)N3CCN(C4CCCCC4)CC3)cc2c1 (stereo not given)	21	7	-13	9	-20	69*
Cc1ccc(C(C)C)c(OCc2ccc(C(=O)N/N=C/c3cccc(O)c3O)cc2)c1	/	90*	87*	/	111*	58*
O=C(/C=C/c1ccc(F)cc1)N1CCN(c2ccccn2)CC1	12	0	87*	23	-4	-14
